# Screens: PubChem, Johns Hopkins Ion Channel Center
# Most compounds without a hit are left out; they make up all but 3.5% or so of the library.
# RGS4 act: potentiators or activators of RGS4; HEK293 M3R/inducible RGS4, carbachol calcium flux Fluo4; active compounds read low; B-score at 10 µM; 310,000 compounds, 0.92% hits; AID 463111;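 active = B-score of the integrated calcium signal more than 4 SD below the library mean, with starting fluorescence not abnormally high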;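 note: negative B-score means reduced calcium response which marks RGS4 activation or potentiation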
#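 Also added: carbachol at ECmax as muscarinic agonist stimulus; Assay system: HEK293 cells with stable M3R and inducible RGS4; Timing: overnight RGS4 induction, 30 min dye load 37 °C, 20 min compound RT; Measured by: Fluo4-AM (2 µM) calcium-flux fluorescence, kinetic read.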
# MrgX1 ag: human MrgX1 receptor agonism, primary screen. Q96LB2. MrgX1-HEK293 cells, Fluo-4 calcium fluorescence, agonist mode; active compounds read high. B-score at 10 µM. 310,000 compounds, 0.44% hits;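 active = calcium response B-score plate-corrected fluorescence ratio at least 3 library SD, with starting fluorescence B-score inside 5 SD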
# Target sequence (Q96LB2 whole entry, looked up): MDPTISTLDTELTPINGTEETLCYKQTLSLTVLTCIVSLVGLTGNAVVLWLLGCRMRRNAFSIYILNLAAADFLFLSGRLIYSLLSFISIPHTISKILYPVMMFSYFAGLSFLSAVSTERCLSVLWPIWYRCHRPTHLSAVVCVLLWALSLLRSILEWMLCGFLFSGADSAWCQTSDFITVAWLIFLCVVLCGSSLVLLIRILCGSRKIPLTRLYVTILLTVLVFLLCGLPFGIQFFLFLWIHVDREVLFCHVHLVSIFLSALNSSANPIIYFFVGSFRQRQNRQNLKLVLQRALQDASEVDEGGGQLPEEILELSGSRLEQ
#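 Test system: HEK293 cells stably expressing human MrgX1 receptor; amount: 15,000 cells per well; doses: compound delivered in addition one of three; times: overnight plating before 1 h dye loading; detection: Fluo-4 NW calcium-flux fluorescence, kinetic read; read-out basis: B-scored fluorescence response ratio; controls: positive and negative controls per plate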
# MrgX1 antagonist: human MrgX1 receptor antagonism, primary screen | Q96LB2 | MRGX1-HEK293 calcium flux, Fluo-4, BAM8-22 antagonism; active compounds read low | 310,000 compounds, 1.3% hits | B-score at 10 µM;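 active = calcium-response B-score plate-corrected more than 3 library SD below zero, starting fluorescence within 5 deviations, no agonist response on first addition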;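 note: peak minus trough fluorescence over baseline after final BAM8-22 challenge near maximal dose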
# RGS4 block: human RGS4 inhibition. B-score at 10 µM. 310,000 compounds, 0.45% hits. HEK293 M3R/RGS4 inducible, Fluo-4 calcium flux; active compounds read high; triggered by carbachol at its EC20. P49798;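 active = B-score, a plate-corrected calcium signal, over three deviations above library mean, with baseline fluorescence within five deviations of library mean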;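 note: RGS4 expression induced by doxycycline in cells with stable M3 receptor; B-score is computed from the integrated fluorescence ratio over baseline after carbachol; higher B-score means a larger calcium signal and so more RGS4 inhibition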
# Target sequence (P49798 whole entry, looked up): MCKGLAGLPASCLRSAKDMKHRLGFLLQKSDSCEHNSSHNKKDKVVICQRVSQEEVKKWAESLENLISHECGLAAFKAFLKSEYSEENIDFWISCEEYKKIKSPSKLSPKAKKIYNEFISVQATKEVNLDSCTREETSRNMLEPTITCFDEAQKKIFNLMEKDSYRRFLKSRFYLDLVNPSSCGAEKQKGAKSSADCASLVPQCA
# MrgX1 allo act: allosterically activates human MrgX1 receptor signaling | 310,000 compounds, 0.63% hits | MrgX1-HEK293, Fluo-4 calcium flux, FDSS; active compounds read high | B-score at 10 µM;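 active = plate-corrected calcium response at least 3 library SD above typical, normal starting fluorescence, not activating the receptor alone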;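 note: compound read alongside a low EC10 to EC30 dose of BAM8-22 agonist; peak minus trough fluorescence over baseline measured at the second addition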
# MrgX1 allo conf: reconfirmed allosteric activator of human MrgX1 receptor | shares compounds with MrgX1 allo act | MrgX1-HEK293, Fluo-4 calcium fluorescence, FDSS | activation (ratio percentage), % at 10 µM | 1,200 compounds, 13% hits | AID 602413;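 active = ratio at least 3 SD above the weak peptide control, stable starting fluorescence, no direct agonism earlier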;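 note: compound followed by low BAM8-22 agonist challenge near EC20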
# HEK293 Ca flux: counter-screen for MrgX1 antagonists: effect in parental HEK293 cells | shares compounds with MrgX1 antagonist | 4,000 compounds, 2% hits | fluorescence ratio F(max-min)/F0 at 10 µM | Fluo-4 calcium fluorescence, FDSS;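 active = duplicate-averaged calcium fluorescence ratio at least three times the standard deviation of buffer wells, a nonspecific response in parental cells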
# HEK293 Ca counter: activity in parental HEK293 cells without MrgX1. fluorescence ratio F(max-min)/F0 at 10 µM. shares compounds with MrgX1 antagonist. AID 624114. 4,000 compounds, 0.4% hits. parental HEK293 calcium flux, Fluo-4 fluorescence ratio; active compounds read high;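 active = calcium fluorescence ratio, averaged over duplicates, at least 3 SD of the buffer-well ratio, meaning a nonspecific response in receptor-free cells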;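 note: untransfected parental HEK293 lacking MrgX1 used as counterscreen for MrgX1 allosteric activators; fluorescence change taken during the second addition on a kinetic imager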
# HEK293 Ca cntr2: counter-screen for MrgX1 activators: effect in parental HEK293 cells | fluorescence ratio F(max-min)/F0 at 10 µM | 4,000 compounds, 8.7% hits | AID 624115 | Fluo-4 calcium fluorescence (FDSS); active compounds read high | shares compounds with MrgX1 antagonist;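 active = calcium fluorescence ratio at least three times the spread of buffer wells, meaning a non-specific response in parental cells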
# Numbers stand for hits; i = inactive; nt = no result shown.
SMILES,RGS4 act,MrgX1 ag,MrgX1 antagonist,RGS4 block,MrgX1 allo act,MrgX1 allo conf,HEK293 Ca flux,HEK293 Ca counter,HEK293 Ca cntr2
O=C(Cn1c(=O)oc2cccnc21)Nc1ccc(C(F)(F)F)cc1,i,i,i,i,i,nt,nt,nt,nt
Cc1cc(C)n2nc(SCC(=O)c3cc(C)n(CC4CCCO4)c3C)nc2n1 (centres undefined),i,i,i,i,i,nt,nt,nt,nt
Cc1ccccc1NC(=O)c1sc2nc(N3CCOCC3)c3c(c2c1N)CCCC3,i,i,i,i,7.2,i,i,i,i
CC(=O)c1cc(CC=C(C)C)c(O)cc1O,i,i,i,i,9.9,i,i,i,i
Cc1ccc(S(=O)(=O)Nc2c(C)nc3nc(C)[nH]n3c2=O)c(C)c1,i,i,i,i,i,nt,nt,nt,nt
O=C(Nc1ccccn1)c1csc2c1CCCC2,i,i,i,i,8.6,i,i,i,i
CCNC(=S)N(CCCO)Cc1cc2cc3c(cc2[nH]c1=O)OCCO3,i,i,i,i,i,nt,nt,nt,nt
CC(C)(C)C(=O)[C@@H]1[C@@H]2C(=O)N(C3CCCCC3)C(=O)[C@@H]2[C@H]2c3ccccc3C=CN12,nt,i,i,nt,7.01,i,i,i,i
COC(=O)C1CCN(C(=O)COC(=O)C2CCN(S(=O)(=O)c3ccc(C)c(C)c3)CC2)CC1,i,i,i,i,i,nt,nt,nt,nt
CC(C)NC(=O)NC(=O)CN1c2cccc3cccc(c23)S1(=O)=O,i,i,i,i,i,nt,nt,nt,nt
CCN(CC(=O)Nc1ccc(NC(C)=O)cc1)c1ccc(C(F)(F)F)cn1,i,i,i,i,9.6,i,i,i,i
COc1ccc(OCCC(=O)NCC23CC4CC(CC(C4)C2)C3)cc1,i,i,i,i,8.9,i,i,i,i
Cc1ccc(S(=O)(=O)N(CCC#N)C2CCCCC2)c2nsnc12,i,i,i,i,6.8,i,i,i,i
Cc1[nH]c2ccccc2c1C(=O)CSc1ccc(Cl)cc1,i,i,i,i,i,nt,nt,nt,nt
CN1C(=O)CSC1=NC12CC3CC(CC(C3)C1)C2,i,i,i,i,8.2,i,i,i,i
CCn1cc(CNC(=O)CCc2nnc(CCC3CCCCC3)o2)cn1,i,i,i,i,i,nt,nt,nt,nt
Brc1ccc2c(c1)CNc1c(ncnc1N1CCOCC1)O2,i,i,i,i,11,18%,i,i,i
CCc1ccc(S(=O)(=O)/N=C2\C=CC(=O)c3ccccc32)cc1,i,i,i,i,i,nt,nt,nt,nt
O=C1OC(/C(=C\Nc2cc(Cl)ccc2O)[N+](=O)[O-])c2ccccc21 (centres undefined),i,i,i,i,i,nt,nt,nt,nt
Cc1ccc(-n2cnc3cc(NCc4cccs4)ccc32)cc1,i,i,i,i,9.83,i,i,i,i
CC(C)=CCc1c(C)nc2ccccc2c1C(=O)O,i,i,i,i,11.4,i,i,i,i
FC(F)(F)c1cc(C(F)(F)F)c2ccc(N3CCN(c4ccc(Cl)cc4)CC3)nc2n1,i,i,i,i,i,nt,nt,nt,nt
O=C(Nc1cccc(-c2cn3ccccc3n2)c1)c1ccccc1,i,i,i,i,6.8,8.4%,i,i,i
O=C(CCl)N(CCc1ccccc1)CCc1ccccc1,i,i,i,i,7.74,i,i,i,i
CCOC(=O)c1[nH]ncc1CN1CCN(Cc2ccc(C)cc2)C(CCO)C1 (centres undefined),i,i,i,i,i,nt,nt,nt,nt
Cc1ccc(Cl)c(OCC(=O)Nc2cccnc2)c1,i,i,i,i,i,nt,nt,nt,nt
CCC1CCCCN1CCCNC(=O)c1ccc(CS(=O)(=O)Cc2ccc(Cl)cc2)o1 (centres undefined),i,i,i,i,i,nt,nt,nt,nt
